Calls of active or inactive are those of the source. The rule behind the calls is not given here.
target: CCR4-NOT transcription complex subunit 6 (Homo sapiens) (UniProt Q9ULM6); assay: Inhibition of Ccr4 (unknown origin) at 30 uM by fluorescence-based assay
In short: (§1)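 Fluorescence-based ribonuclease activity assay with Ccr4, using one compound concentration per reaction (30, 10 or 3 μM, as in each line). The reactions compared were a no-enzyme control, a complete reaction with enzyme, and a complete reaction plus compound. Data are shown with standard deviation error bars.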

CCR4-NOT transcription complex subunit 6 (Homo sapiens), sequence (Q9ULM6 whole entry, one chain of several): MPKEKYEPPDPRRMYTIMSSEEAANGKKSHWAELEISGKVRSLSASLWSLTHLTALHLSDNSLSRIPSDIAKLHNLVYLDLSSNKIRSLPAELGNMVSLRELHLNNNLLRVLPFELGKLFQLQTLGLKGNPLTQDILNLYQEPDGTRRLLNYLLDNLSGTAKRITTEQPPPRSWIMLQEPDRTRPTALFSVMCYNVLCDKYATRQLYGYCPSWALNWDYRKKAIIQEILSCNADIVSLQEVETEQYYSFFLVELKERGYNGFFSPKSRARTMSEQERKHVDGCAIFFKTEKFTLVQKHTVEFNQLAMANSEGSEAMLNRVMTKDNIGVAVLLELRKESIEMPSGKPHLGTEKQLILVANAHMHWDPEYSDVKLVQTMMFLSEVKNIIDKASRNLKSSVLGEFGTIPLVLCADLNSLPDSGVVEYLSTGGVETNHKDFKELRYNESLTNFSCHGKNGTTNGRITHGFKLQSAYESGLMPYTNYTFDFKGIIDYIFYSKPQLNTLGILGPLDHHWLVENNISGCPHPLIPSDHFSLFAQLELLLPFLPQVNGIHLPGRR

inhibition	SMILES
inactive	CCn1c(=O)n(O)c(=O)c2c1ncn2CCc1ccccc1
inactive	O=c1[nH]c2ncn(C3CCCCC3)c2c(=O)n1O
inactive	O=c1[nH]c2ncn(Cc3ccccn3)c2c(=O)n1O
inactive	Cn1c(=O)n(O)c(=O)c2c1ncn2CCc1ccccc1
inactive	CCCCCCCCCn1c(=O)n(O)c(=O)c2c1ncn2CCc1ccccc1
inactive	O=c1[nH]c2ncn(Cc3ccncc3)c2c(=O)n1O
inactive	O=c1c2c(ncn2CCc2ccccc2)n(CCCc2ccccc2)c(=O)n1O
inactive	O=c1[nH]c2ncn(Cc3ccccc3)c2c(=O)n1O
inactive	CCCCCn1c(=O)n(O)c(=O)c2c1ncn2CCc1ccccc1
inactive	O=c1[nH]c2ncn(Cc3cccnc3)c2c(=O)n1O

target: CCR4-NOT transcription complex subunit 6 (Homo sapiens) (UniProt Q9ULM6); assay: Inhibition of Ccr4 (unknown origin) at 10 uM by fluorescence-based assay; in short: as §1

inhibition	SMILES
inactive	O=c1[nH]c2ncn(CCc3ccccn3)c2c(=O)n1O
inactive	O=c1[nH]c2ncn(CCc3cccs3)c2c(=O)n1O
inactive	O=c1[nH]c2ncn(CCOc3ccccc3)c2c(=O)n1O
inactive	O=c1[nH]c2ncn(CCc3ccccc3)c2c(=O)n1O

target: CCR4-NOT transcription complex subunit 6 (Homo sapiens) (UniProt Q9ULM6); assay: Inhibition of Ccr4 (unknown origin) at 3 uM by fluorescence-based assay; in short: as §1

inhibition	SMILES
inactive	CN(C)CCCn1c(=O)n(O)c(=O)c2c1ncn2CCc1ccccc1
inactive	CC(C)CCCn1c(=O)n(O)c(=O)c2c1ncn2CCc1ccccc1

Reference: ChEMBL document CHEMBL3616430, “Discovery, synthesis and biochemical profiling of purine-2,6-dione derivatives as inhibitors of the human poly(A)-selective ribonuclease Caf1” (Bioorg Med Chem Lett, 2015)
